Results as given in ChEMBL document CHEMBL4316602, “Investigating the promiscuity of the chloramphenicol nitroreductase from Haemophilus influenzae towards the reduction of 4-nitrobenzene derivatives” (Bioorg Med Chem Lett, 2019).

Legend:
Assay type in all cases: ADME; call rule not given here
[1] = Substrate activity at recombinant Haemophilus influenzae Chloramphenicol nitroreductase expressed in Escherichia coli assessed as benzoic acid formation at 1 mM measured after 24 hrs at pH 8 under 37 degC by LC-MS analysis; conditions: pH 8, 24 h, 1000 µM
How it was run: (§1)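 50 mM Tris-HCl pH 8.0 holding 1 mM nitro compound, 5 µM CNR and 100 µM NADPH. NADPH is regenerated by 40 mM glucose plus 4 µM glucose dehydrogenase. Incubated 24 h at 37 °C, then extracted with EtOAc, dried, redissolved in MeOH and analysed by LCMS for reduction products.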

[2] = Substrate activity at recombinant Haemophilus influenzae Chloramphenicol nitroreductase expressed in Escherichia coli assessed as 4-aminoether formation at 1 mM measured after 24 hrs at pH 8 under 37 degC by LC-MS analysis; conditions: pH 8, 24 h, 1000 µM; how it was run: as §1
[3] = Substrate activity at recombinant Haemophilus influenzae Chloramphenicol nitroreductase expressed in Escherichia coli assessed as hydroxylamine formation at 1 mM measured after 24 hrs at pH 8 under 37 degC by LC-MS analysis; conditions: pH 8, 24 h, 1000 µM; how it was run: as §1
[4] = system: Chloramphenicol nitroreductase; assay: Substrate activity at recombinant Haemophilus influenzae Chloramphenicol nitroreductase expressed in Escherichia coli assessed as Km measured at 30 sec interval for 30 mins in presence of NADPH at 50 degC by Michaelis-Menton plot analysis
How it was run: (§2)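 Chloramphenicol varied 0–2500 µM (0, 1, 5, 10, 50, 100, 250, 500, 2500) with 0.4 µM CNR, 750 µM NADPH, 50 mM Tris-HCl pH 8.0, at 37 or 50 °C. NADPH consumption was followed at 340 nm every 30 s for 30 min. Initial rates came from the first 2–5 min, fitted to Michaelis–Menten for kcat and Km.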

[5] = Substrate activity at recombinant Haemophilus influenzae Chloramphenicol nitroreductase expressed in Escherichia coli assessed as Kcat measured at 30 sec interval for 30 mins in presence of NADPH at 37 degC by Michaelis-Menton plot analysis; conditions: 0.5 h; how it was run: as §2
[6] = Substrate activity at recombinant Haemophilus influenzae Chloramphenicol nitroreductase expressed in Escherichia coli assessed as ratio Kcat to Km measured at 30 sec interval for 30 mins in presence of NADPH at 37 degC by Michaelis-Menton plot analysis; conditions: 0.5 h; how it was run: as §2
[7] = Substrate activity at recombinant Haemophilus influenzae Chloramphenicol nitroreductase expressed in Escherichia coli at 150 uM measured at 30 sec interval for 60 mins in presence of NADPH at 50 degC; conditions: 1 h
[8] = Substrate activity at recombinant Haemophilus influenzae Chloramphenicol nitroreductase expressed in Escherichia coli assessed as Kcat measured at 30 sec interval for 30 mins in presence of NADPH at 50 degC by Michaelis-Menton plot analysis; conditions: 0.5 h; how it was run: as §2
[9] = Substrate activity at recombinant Haemophilus influenzae Chloramphenicol nitroreductase expressed in Escherichia coli assessed as ratio of Kcat to Km measured at 30 sec interval for 30 mins in presence of NADPH at 50 degC by Michaelis-Menton plot analysis; conditions: 0.5 h; how it was run: as §2
[10] = Substrate activity at recombinant Haemophilus influenzae Chloramphenicol nitroreductase expressed in Escherichia coli at 150 uM measured at 30 sec interval for 60 mins in presence of NADPH at pH 8; conditions: pH 8, 1 h
How it was run: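 Each nitro compound at 150 µM in 50 mM Tris-HCl pH 8.0 with 1.0 mM NADPH. Started with 1 µM CNR and read at 340 nm (NADPH) every 30 s for 60 min. Initial rates were taken from the first 5 min and expressed as % of the chloramphenicol rate.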

[11] = system: Chloramphenicol nitroreductase; assay: Substrate activity at recombinant Haemophilus influenzae Chloramphenicol nitroreductase expressed in Escherichia coli assessed as Km measured at 30 sec interval for 30 mins in presence of NADPH at 37 degC by Michaelis-Menton plot analysis; how it was run: as §2

Question: Which Activity [1] does the source give for `O=C(OCc1ccc([N+](=O)[O-])cc1)c1ccc(Cl)cc1` here?
Answer: Active

Question: For `O=[N+]([O-])c1ccc(COCc2ccc(Br)cc2)cc1`, which Activity [2] is on record?
Answer: Active

Question: And the Activity [3]?
Answer: Active

Question: For `O=C(OCc1ccc([N+](=O)[O-])cc1)c1ccc(Cl)cc1F`, which Activity [1] is on record?
Answer: Active

Question: What does the source list for `O=C(N[C@H](CO)[C@H](O)c1ccc([N+](=O)[O-])cc1)C(Cl)Cl` [CHLORAMPHENICOL]?
Answer: Km at 0.5 h [4]: 191 µM; Kcat [5]: 61 s⁻¹; Kcat/Km [6]: 220000 M⁻¹ s⁻¹; Activity [7]: Active; Kcat [8]: 65 s⁻¹; Kcat/Km [9]: 340000 M⁻¹ s⁻¹; Activity [10]: Active; Km at 0.5 h [11]: 273 µM
